Shown are actives, neighbours in structure and some others; about 2.3% of the full set was active somewhere.
TRPC4 act: opens the mouse TRPC4 cation channel; B-score at 10 µM; HEK293 TRPC4beta/mu-opioid, Fluo4 calcium fluorescence; stronger effect = higher value; 0.49% of 310,000 active; AID 2237; Q9QUQ5;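 active = B-score above 5 SD of library B-scores, and initial fluorescence ratio not above library mean plus 5 SD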;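 note: positive B-score marks a calcium rise read as TRPC4 activation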
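Assay system: HEK293 stable line with TRPC4beta plus mu-opioid receptor. Times: dye 45 min RT, read 110 s. Measured by: kinetic Fluo4 calcium fluorescence. Measure: B score of integrated ratio. Controls: assay buffer as low control, maximal DAMGO as high control.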
Yeast superoxide: yeast age-related superoxide inhibition as caloric restriction mimetic. S. cerevisiae aged cells, superoxide DHE fluorescence; stronger effect = lower value. superoxide response (% of plate mean), % at 10 µM. 0.18% of 330,000 active. AID 2690;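 active = superoxide response under a set limit, about three screen SD below normal, cut at about 65% in these data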;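 note: yeast aged for seven days with compound at 30 °C before DHE staining; 100% = average MFI of all compound-treated wells on the plate with controls excluded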
TRPC4 inh: inhibitors of mouse TRPC4 channel. B-score at 10 µM. 0.39% of 300,000 active. Q9QUQ5. HEK293 TRPC4beta/mu-opioid, DAMGO-evoked Fluo4 calcium flux; stronger effect = lower value;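 active = B-score over 3 SD under the library average, no early fluorescence shift, positive overall ratio signal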
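Material: HEK293 cells with stable TRPC4beta plus mu-opioid receptor expression; probe or stimulus: DAMGO in two steps, submaximal then maximal; technique: Fluo4 calcium fluorescence by kinetic imaging, 5 s 1 Hz baseline; measure: integrated fluorescence ratio relative to baseline, converted to per-well B score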
TRPC4 potent: allosteric potentiators of mouse TRPC4 channel | Q9QUQ5 | HEK293 TRPC4beta/mu-opioid, DAMGO EC20, Fluo-4 Ca2+ flux; stronger effect = higher value | B-score at 10 µM | 0.42% of 310,000 active | AID 2227;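 active = B-score of calcium response area above 5 SD of library B-scores, with initial fluorescence ratio within 5 SD of library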;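 note: B-score of integrated fluorescence ratio over time as area under calcium response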
TRPC6 activator: activators of mouse TRPC6 channel; Q61143; HEK293-TRPC6 membrane potential dye fluorescence; stronger effect = higher value; B-score at 10 µM; 0.13% of 310,000 active;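 active = B-score of the integrated fluorescence ratio above library mean plus 3 SD, and starting fluorescence ratio within library mean plus 5 SD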;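 note: higher score means more depolarization so channel activation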
Target sequence (Q61143 whole entry, looked up): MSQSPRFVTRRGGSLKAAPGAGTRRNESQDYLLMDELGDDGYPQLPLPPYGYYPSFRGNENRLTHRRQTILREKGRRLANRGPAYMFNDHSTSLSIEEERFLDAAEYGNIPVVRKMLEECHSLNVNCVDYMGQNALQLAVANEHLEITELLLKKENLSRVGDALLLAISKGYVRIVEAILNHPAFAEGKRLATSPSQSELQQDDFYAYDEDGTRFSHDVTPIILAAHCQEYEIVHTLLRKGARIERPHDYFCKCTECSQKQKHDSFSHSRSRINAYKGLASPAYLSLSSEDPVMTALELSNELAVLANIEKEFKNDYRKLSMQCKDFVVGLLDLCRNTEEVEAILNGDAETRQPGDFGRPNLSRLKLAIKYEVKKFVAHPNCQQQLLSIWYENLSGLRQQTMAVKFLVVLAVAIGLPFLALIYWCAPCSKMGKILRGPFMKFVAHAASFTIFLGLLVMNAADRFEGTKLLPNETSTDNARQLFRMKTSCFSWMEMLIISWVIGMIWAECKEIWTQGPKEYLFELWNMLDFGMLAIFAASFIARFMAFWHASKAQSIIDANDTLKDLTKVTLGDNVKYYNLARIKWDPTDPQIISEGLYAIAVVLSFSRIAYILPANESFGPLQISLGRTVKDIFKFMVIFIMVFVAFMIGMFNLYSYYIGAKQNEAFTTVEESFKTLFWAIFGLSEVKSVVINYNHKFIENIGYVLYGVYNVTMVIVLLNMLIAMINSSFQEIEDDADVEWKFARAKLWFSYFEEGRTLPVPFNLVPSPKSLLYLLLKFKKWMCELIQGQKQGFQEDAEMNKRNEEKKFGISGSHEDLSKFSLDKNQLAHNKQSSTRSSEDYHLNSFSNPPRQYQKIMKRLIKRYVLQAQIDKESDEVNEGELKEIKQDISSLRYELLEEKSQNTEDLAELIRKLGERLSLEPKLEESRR
TRPC6 inh: blocks the mouse TRPC6 cation channel. HEK293-TRPC6, membrane potential dye, ACh-evoked depolarization; stronger effect = lower value. B-score at 10 µM. 1.1% of 310,000 active. AID 2553;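 active = B-score under library mean minus 3 SD, initial fluorescence not abnormally high, positive integrated signal ratio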;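 note: B-score derived from integrated fluorescence ratio over the kinetic read; more negative B-score means stronger inhibition of depolarization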
Numbers without * were called inactive.

COc1ccc2cc(C(=O)NCc3ccccc3)c(=O)oc2c1 was read as TRPC4 act inactive, Yeast superoxide 97.7, TRPC4 inh inactive, TRPC4 potent inactive, TRPC6 activator inactive and TRPC6 inh inactive.
For Cc1ccc(NC2=Nc3ccccc3CC2)cc1 the results were TRPC4 act 54*, Yeast superoxide 106.1, TRPC4 inh inactive, TRPC4 potent inactive, TRPC6 activator inactive and TRPC6 inh inactive.
COc1ccc(CCNC(=O)COC(=O)c2ccc(Br)o2)cc1 was read as TRPC4 act inactive, Yeast superoxide 90.7, TRPC4 inh inactive, TRPC4 potent inactive, TRPC6 activator inactive and TRPC6 inh inactive.
For CC(COc1ccccc1Cc1ccccc1)N1CCCCC1 (centres undefined) the results were TRPC4 act 67*, Yeast superoxide 95.0, TRPC4 inh inactive, TRPC4 potent inactive, TRPC6 activator 11.8* and TRPC6 inh inactive.
COc1ccc(CC(=O)NCC(c2ccc(OC)cc2)N(C)C)cc1 (centres undefined) was read as TRPC4 act 216*, Yeast superoxide 89.8, TRPC4 inh inactive, TRPC4 potent inactive, TRPC6 activator inactive and TRPC6 inh inactive.
For O=C(O)c1ccc2c(c1)C1C=CCC1C(c1cc3c(cc1Br)OCO3)N2 (centres undefined) the results were TRPC4 act inactive, Yeast superoxide 105.2, TRPC4 inh -7*, TRPC4 potent inactive, TRPC6 activator inactive and TRPC6 inh inactive.
Screening O=C(c1cccs1)c1coc2ccc(O)cc12 returned TRPC4 act inactive, Yeast superoxide 83.1, TRPC4 inh inactive, TRPC4 potent inactive, TRPC6 activator inactive and TRPC6 inh inactive.
Cc1cc(C)cc(NC(=S)N2CCC(c3nc4ccccc4s3)CC2)c1 was read as TRPC4 act inactive, Yeast superoxide 94.2, TRPC4 inh inactive, TRPC4 potent inactive, TRPC6 activator inactive and TRPC6 inh inactive.
`O=S(=O)(NCC1(N2CCOCC2)CCCCC1)c1ccc(Cl)cc1C(F)(F)F` gave TRPC4 act 47*, Yeast superoxide 100.6, TRPC4 inh inactive, TRPC4 potent inactive, TRPC6 activator inactive and TRPC6 inh inactive.
COc1ccc(NS(=O)(=O)c2cc(C)ccc2OC)cc1OC was read as TRPC4 act inactive, Yeast superoxide 101.6, TRPC4 inh inactive, TRPC4 potent inactive, TRPC6 activator inactive and TRPC6 inh inactive.
For CCc1cc2c(COC(=O)c3cccc(S(C)(=O)=O)c3)cc(=O)oc2cc1O the results were TRPC4 act inactive, Yeast superoxide 115.8, TRPC4 inh inactive, TRPC4 potent inactive, TRPC6 activator inactive and TRPC6 inh inactive.
`CSCc1cc(N2CCOCC2)nc(SCc2ccc(Cl)c(Cl)c2)n1` gave TRPC4 act inactive, Yeast superoxide 83.9, TRPC4 inh inactive, TRPC4 potent inactive, TRPC6 activator inactive and TRPC6 inh inactive.
`COc1ccc(OC2CCN(S(=O)(=O)c3ccccc3)CC2)cc1` gave TRPC4 act inactive, Yeast superoxide 122.0, TRPC4 inh inactive, TRPC4 potent 13*, TRPC6 activator inactive and TRPC6 inh inactive.
For Cc1ccc(C2(CCNC(C)c3cccs3)CCOC(C(C)C)C2)cc1 (centres undefined) the results were TRPC4 act 44*, TRPC4 inh inactive, TRPC4 potent inactive, TRPC6 activator inactive and TRPC6 inh inactive.
CCNC(=O)NC(=O)COC(=O)c1cccc(S(=O)(=O)N2CC3(C)CC2CC(C)(C)C3)c1 (centres undefined) was read as TRPC4 act inactive, Yeast superoxide 80.1, TRPC4 inh inactive, TRPC4 potent inactive, TRPC6 activator inactive and TRPC6 inh inactive.
CCOc1ccc(-n2c(SCC(N)=O)nc3sc4c(c3c2=O)CCN(C)C4)cc1 was read as TRPC4 act inactive, Yeast superoxide 113.6, TRPC4 inh inactive, TRPC4 potent inactive, TRPC6 activator inactive and TRPC6 inh inactive.
`Cc1ccc(C(=O)Cn2c(-c3ccccc3)noc2=O)cc1` gave TRPC4 act inactive, Yeast superoxide 113.8, TRPC4 inh inactive, TRPC4 potent inactive, TRPC6 activator inactive and TRPC6 inh inactive.
Cc1cc2ccccn2c1C(=O)c1nc(N2CCOCC2)ncc1Cl was read as TRPC4 act inactive, Yeast superoxide 94.0, TRPC4 inh inactive, TRPC4 potent inactive, TRPC6 activator inactive and TRPC6 inh inactive.
Screening CN(C)c1ccc(NC(=S)N2CCN(c3ncc(C(F)(F)F)cc3Cl)CC2)cc1 returned TRPC4 act 127*, Yeast superoxide 100.3, TRPC4 inh inactive, TRPC4 potent inactive, TRPC6 activator inactive and TRPC6 inh inactive.
For COc1cc(C=O)ccc1OC(=O)c1ccc(C(C)C)cc1 the results were TRPC4 act inactive, Yeast superoxide 107.3, TRPC4 inh -6*, TRPC4 potent inactive, TRPC6 activator inactive and TRPC6 inh inactive.
For CCCCCCCOC(=O)C[N+](C)(C)CCOC1CC2CCC1(C)C2(C)C (centres undefined) the results were TRPC4 act inactive, TRPC4 inh inactive, TRPC4 potent inactive, TRPC6 activator inactive and TRPC6 inh inactive.
Screening COc1cc(C(=O)NCC2CCCCC2)cc(OC)c1OC returned TRPC4 act inactive, Yeast superoxide 93.4, TRPC4 inh inactive, TRPC4 potent inactive, TRPC6 activator inactive and TRPC6 inh inactive.
`N=c1c(C(=O)NC2CCCC2)cc2c(=O)n3ccccc3nc2n1CCCN1CCOCC1` gave TRPC4 act inactive, Yeast superoxide 93.9, TRPC4 inh inactive, TRPC4 potent inactive, TRPC6 activator inactive and TRPC6 inh inactive.
CCOC(=O)C1(CC2CCCCO2)CCN(Cc2nc3ccccc3[nH]2)CC1 (centres undefined) was read as TRPC4 act 115*, Yeast superoxide 88.2, TRPC4 inh inactive, TRPC4 potent inactive, TRPC6 activator inactive and TRPC6 inh inactive.
For Cc1ccc(C(=O)N/N=C/c2cccc(OC(=O)/C=C/c3ccco3)c2)cn1 the results were TRPC4 act inactive, Yeast superoxide 104.1, TRPC4 inh inactive, TRPC4 potent inactive, TRPC6 activator inactive and TRPC6 inh inactive.
`COc1ccc(Nc2c3ccccc3nc3ccccc23)cc1` gave TRPC4 act inactive, Yeast superoxide 101.4, TRPC4 inh inactive, TRPC4 potent inactive, TRPC6 activator inactive and TRPC6 inh inactive.

Screening data from PubChem.
